This is an account of results in ChEMBL document CHEMBL3414528, “Novel naftopidil-related derivatives and their biological effects as alpha1-adrenoceptors antagonists and antiproliferative agents” (Eur J Med Chem, 2015).

Active and inactive are the calls of the source. The calls are words filed in the database; no cut-off is given here.

Assay [1] is described as follows: Cytotoxicity against human PC3 cells after 48 hrs by WST-8 assay. The class given is functional, cell-based. Conditions: PC-3, 48 h. On the technique in general: Formazan colour is commonly taken as a measure of viable cells.
Assay [2] in a line: Cell cycle arrest in human PC3 cells assessed as accumulation at G0/G1 phase at 20 uM after 24 hrs by propidium iodide staining-based flow cytometry (reference value: 39.20%). The class given is functional. Conditions: PC-3. In short, it runs like this:
(§1)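 PC-3 cells given compound at 5, 10, 15, 20 or 30 μM, or 0.1% DMSO vehicle, for 24 h; stained with propidium iodide and analysed by flow cytometry for G0/G1, S and G2/M fractions.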

The test system of assay [3] is PC-3. Nature of the assay: Induction of apoptosis in human PC3 cells assessed as early apoptotic cells at 30 uM after 24 hrs by annexin V/propidium iodide staining-based flow cytometry (reference value: 5.7%). It is filed as functional. In short, it runs like this: (§2)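 Phosphatidylserine exposure in PC-3 cells after 24 h at 0, 5, 10, 20 or 30 μM, by Alexa Fluor 488 annexin V/PI double staining and flow cytometry; early apoptotic = AV+/PI−, late apoptotic or dead = AV+/PI+.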
A general note: Flow cytometry measures light scatter and fluorescence of single cells or particles in a stream.

Assay [4] concerns PC-3. Nature of the assay: Induction of apoptosis in human PC3 cells assessed as total apoptotic cells at 5 uM after 24 hrs by annexin V/propidium iodide staining-based flow cytometry. It is filed as functional. The method in brief: as §2
Assay [5] in a line: Cell cycle arrest in human PC3 cells assessed as accumulation at S phase at 15 uM after 24 hrs by propidium iodide staining-based flow cytometry (reference value: 27.26%). Conditions: PC-3. It is filed as functional. The method in brief: as §1
The species named for assay [6] is Rattus norvegicus. Briefly: Selectivity ratio for Sprague-Dawley rat thoracic aorta adrenergic alpha-1D receptor to Sprague-Dawley rat spleen adrenergic alpha-1B receptor. It is filed as tissue-based.
The test system of assay [7] is PC-3. Briefly: Induction of apoptosis in human PC3 cells assessed as early apoptotic cells at 5 uM after 24 hrs by annexin V/propidium iodide staining-based flow cytometry (reference value: 5.7%). The class given is functional. In short, it runs like this:
as §2

Assay [8] is described as follows: Induction of apoptosis in human PC3 cells assessed as upregulation of caspase3 level after 24 hrs by Western blotting analysis. The class given is functional, cell-based. Conditions: PC-3. The method in brief: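 PC-3 cells exposed for 24 h to 0, 1, 5, 10, 20 or 30 μM; Bax, Bcl-2 and activated caspase-3 measured by Western blot, reported as Bax/Bcl-2 value.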

Assay [9] can be described thus: Cell cycle arrest in human PC3 cells assessed as accumulation at G2/M phase at 15 uM after 24 hrs by propidium iodide staining-based flow cytometry (reference value: 33.04%). The class given is functional. The conditions noted are these: PC-3. The method in brief: as §1
Assay [10] can be described thus: Cell cycle arrest in human PC3 cells assessed as accumulation at G2/M phase at 10 uM after 24 hrs by propidium iodide staining-based flow cytometry (reference value: 33.04%). The class given is functional. Conditions: PC-3. In short, it runs like this: as §1
Assay [11] relates to PC-3. Nature of the assay: Induction of apoptosis in human PC3 cells assessed as total apoptotic cells at 10 uM after 24 hrs by annexin V/propidium iodide staining-based flow cytometry. It is filed as functional. In short, it runs like this: as §2
Assay [12] is described as follows: Cell cycle arrest in human PC3 cells assessed as accumulation at G2/M phase at 20 uM after 24 hrs by propidium iodide staining-based flow cytometry (reference value: 33.04%). Conditions: PC-3. The class given is functional. In short, it runs like this: as §1
The nature of assay [13]: Cell cycle arrest in human PC3 cells assessed as accumulation at G0/G1 phase at 10 uM after 24 hrs by propidium iodide staining-based flow cytometry (reference value: 39.20%). Conditions: PC-3. The class given is functional. The method in brief:
as §1

In assay [14] the target is T1, Alpha-1B adrenergic receptor (Rattus norvegicus, UniProt P15823).
T1 sequence (P15823 whole entry): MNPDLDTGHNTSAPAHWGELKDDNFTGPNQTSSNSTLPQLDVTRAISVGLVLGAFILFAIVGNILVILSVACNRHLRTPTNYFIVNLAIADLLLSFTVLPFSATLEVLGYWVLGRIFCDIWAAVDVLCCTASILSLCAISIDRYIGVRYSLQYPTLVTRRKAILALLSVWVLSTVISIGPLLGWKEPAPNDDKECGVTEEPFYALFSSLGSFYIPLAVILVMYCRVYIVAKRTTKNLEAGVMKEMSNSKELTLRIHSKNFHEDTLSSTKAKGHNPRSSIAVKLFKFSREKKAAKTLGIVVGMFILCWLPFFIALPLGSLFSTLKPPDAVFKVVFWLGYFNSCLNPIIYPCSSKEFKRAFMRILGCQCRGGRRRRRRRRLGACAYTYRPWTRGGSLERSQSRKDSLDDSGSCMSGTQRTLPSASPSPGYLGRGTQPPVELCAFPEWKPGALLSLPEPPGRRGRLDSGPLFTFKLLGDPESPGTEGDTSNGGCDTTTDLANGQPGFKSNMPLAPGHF
Briefly: Antagonist activity at Sprague-Dawley rat spleen adrenergic alpha-1B receptor after 20 mins. Conditions: read-out: pA2 (converted). The method in brief: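 Isolated rat tissues (prostatic vas deferens, spleen, thoracic aorta) contracted with cumulative norepinephrine; concentration-response curves recorded in presence of increasing antagonist concentrations, antagonism read as rightward curve shift. Mean ± SEM of five to eight separate experiments.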

A short description of assay [15]: Cell cycle arrest in human PC3 cells assessed as accumulation at S phase at 5 uM after 24 hrs by propidium iodide staining-based flow cytometry (reference value: 27.26%). The class given is functional. Conditions: PC-3. In short, it runs like this:
as §1

Assay [16] concerns PC-3. Nature of the assay: Induction of apoptosis in human PC3 cells assessed as early apoptotic cells at 10 uM after 24 hrs by annexin V/propidium iodide staining-based flow cytometry (reference value: 5.7%). The class given is functional. In short, it runs like this:
as §2

Assay [17] has as its system PC-3. Nature of the assay: Induction of apoptosis in human PC3 cells assessed as early apoptotic cells at 20 uM after 24 hrs by annexin V/propidium iodide staining-based flow cytometry (reference value: 5.7%). It is filed as functional. In short, it runs like this:
as §2

For assay [18], the system named is PC-3. Briefly: Induction of apoptosis in human PC3 cells assessed as total apoptotic cells at 20 uM after 24 hrs by annexin V/propidium iodide staining-based flow cytometry. The class given is functional. The method in brief: as §2
Assay [19] has as its system PC-3. Nature of the assay: Inhibition of norepinephrine-induced cell proliferation in human PC3 cells at 1.5 to 100 uM by WST-8 assay. It is filed as functional, cell-based. In short, it runs like this:
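PC-3 cells treated with compound at 100, 75, 50, 25, 12.5, 6.25, 3.0 and 1.5 μM alone or together with norepinephrine (20 or 50 μM); viability by WST-8. Mean ± SEM, two-way ANOVA with post-hoc tests.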

The nature of assay [20]: Cell cycle arrest in human PC3 cells assessed as accumulation at S phase at 30 uM after 24 hrs by propidium iodide staining-based flow cytometry (reference value: 27.26%). The class given is functional. The conditions noted are these: PC-3. In short, it runs like this:
as §1

Assay [21] is described as follows: Cell cycle arrest in human PC3 cells assessed as accumulation at G0/G1 phase at 15 uM after 24 hrs by propidium iodide staining-based flow cytometry (reference value: 39.20%). It is filed as functional. Conditions: PC-3. In short, it runs like this:
as §1

The nature of assay [22]: Cell cycle arrest in human PC3 cells assessed as accumulation at S phase at 10 uM after 24 hrs by propidium iodide staining-based flow cytometry (reference value: 27.26%). It is filed as functional. Conditions: PC-3. In short, it runs like this:
as §1

The species entered for assay [23] is Rattus norvegicus. Briefly: Selectivity ratio for Sprague-Dawley rat thoracic aorta adrenergic alpha-1D receptor to Sprague-Dawley rat prostatic vas deferens adrenergic alpha-1A receptor.

Broadly, the IC50 is the concentration at which inhibition is half-maximal. High values mean a need for much substance, low ones inhibition by little substance. `COc1ccccc1N1CCN(CCCNC(=O)c2cc3ccccc3n2Cc2ccccc2)CC1` had an IC50 in assay [1] of 15.7 µM. For the same compound, the Activity in [2] is 61.6%; with PC-3 [3], 50.4%; in the assay on PC-3 [4], 23.7%; in [5], 14.5%; with PC-3 [7] it was 20.2%; in assay [8], “Dose-dependent effect”. Moreover, the Activity was determined as 14.9% in assay [9]; 26.5% in assay [10]; 51.1% in the assay with PC-3 [11]; 16.2% in assay [12]; 58.5% in [13]; 23.7% in [15]. Also, the Activity came out at 41.9% in the assay with PC-3 [16]; 44.9% in the assay on PC-3 [17]; 62.7% in the assay with PC-3 [18]; 20.9% in assay [20]; 70.6% in assay [21]; 15.2% in assay [22]. Further, the Ratio in the assay listed under Rattus norvegicus [6] amounted to 47.9; in the assay filed under Rattus norvegicus [23] it was 2.6. Besides, in assay [14], the Kb was 0.141 µM. The inhibition result with PC-3 [19] is “Active”.
